Source: ChEMBL document CHEMBL1156308 (J Med Chem, 2010)

What was measured:
[1] = Biodistribution in human lung at 108.7 mg, iv after 3 hrs; assay type: ADME, organism-based; details: read-out: Drug uptake
[2] = Biodistribution in baboon Liver at 170 mg, iv after 15 mins; assay type: ADME, organism-based; details: papio hamadryas, read-out: Drug uptake
Summary of the method: (§1)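 Micro-dose [11C]-labelled drug given i.v. via a radial arm vein to baboons anaesthetised with ketamine (10 mg/kg i.m.), then maintained on oxygen, nitrous oxide and isoflurane (1–4%). Torso PET regions of interest were drawn by hand to give time-activity curves in %ID/cc. µg/ml values were estimated assuming a 10 mg/kg dose, a 17 kg baboon and signal coming from intact drug.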

[3] = Biodistribution in baboon Liver at 170 mg, iv after 90 mins; assay type: ADME, organism-based; details: papio hamadryas, read-out: Drug uptake; summary of the method: as §1
[4] = Biodistribution in baboon Liver at 170 mg, iv after 60 mins; assay type: ADME, organism-based; details: papio hamadryas, read-out: Drug uptake; summary of the method: as §1
[5] = Biodistribution in baboon Liver at 170 mg, iv after 30 mins; assay type: ADME, organism-based; details: papio hamadryas, read-out: Drug uptake; summary of the method: as §1
[6] = Biodistribution in baboon whole brain at 170 mg, iv after 30 mins; assay type: ADME, organism-based; details: papio hamadryas, read-out: Drug uptake
Summary of the method: (§2)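 Brain PET ran 90 min after i.v. [11C]-labelled drug in anaesthetised baboons. Whole-brain regions of interest gave time-activity curves in %ID/cc. µg/ml values were estimated from baboon weight (17 kg) and the recommended human daily dose per kg, assuming signal comes from intact drug.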

[7] = Biodistribution in baboon whole brain at 170 mg, iv after 60 mins; assay type: ADME, organism-based; details: papio hamadryas, read-out: Drug uptake; summary of the method: as §2
[8] = Biodistribution in baboon whole brain at 170 mg, iv after 90 mins; assay type: ADME, organism-based; details: papio hamadryas, read-out: Drug uptake; summary of the method: as §2
[9] = Biodistribution in baboon heart at 170 mg, iv after 15 mins; assay type: ADME, organism-based; details: papio hamadryas, read-out: Drug uptake; summary of the method: as §1
[10] = Biodistribution in baboon lung at 170 mg, iv after 15 mins; assay type: ADME, organism-based; details: papio hamadryas, read-out: Drug uptake; summary of the method: as §1
[11] = Biodistribution in baboon kidney cortex at 170 mg, iv after 15 mins; assay type: ADME, organism-based; details: papio hamadryas, read-out: Drug uptake; summary of the method: as §1
[12] = Biodistribution in baboon kidney medulla at 170 mg, iv after 15 mins; assay type: ADME, organism-based; details: papio hamadryas, read-out: Drug uptake; summary of the method: as §1
[13] = Biodistribution in baboon gallbladder at 170 mg, iv after 15 mins; assay type: ADME, organism-based, Gall bladder; details: papio hamadryas, read-out: Drug uptake; summary of the method: as §1
[14] = Biodistribution in baboon plasma at 170 mg, iv after 15 mins; assay type: ADME, organism-based; details: papio hamadryas, read-out: Drug uptake
Summary of the method: (§3)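 Anaesthetised baboons received [11C]-labelled drug i.v. (radial arm vein) by PET protocol. Arterial blood was drawn from a popliteal catheter every 5 s for 2 min, then at 2–90 min. Plasma activity is given as %ID/cc. µg/ml values were estimated from the human daily dose per kg scaled to a 17 kg baboon, assuming signal comes from intact drug.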

[15] = Biodistribution in baboon heart at 170 mg, iv after 30 mins; assay type: ADME, organism-based; details: papio hamadryas, read-out: Drug uptake; summary of the method: as §1
[16] = Biodistribution in baboon lung at 170 mg, iv after 30 mins; assay type: ADME, organism-based; details: papio hamadryas, read-out: Drug uptake; summary of the method: as §1
[17] = Biodistribution in baboon kidney cortex at 170 mg, iv after 30 mins; assay type: ADME, organism-based; details: papio hamadryas, read-out: Drug uptake; summary of the method: as §1
[18] = Biodistribution in baboon kidney medulla at 170 mg, iv after 30 mins; assay type: ADME, organism-based; details: papio hamadryas, read-out: Drug uptake; summary of the method: as §1
[19] = Biodistribution in baboon gallbladder at 170 mg, iv after 30 mins; assay type: ADME, organism-based, Gall bladder; details: papio hamadryas, read-out: Drug uptake; summary of the method: as §1
[20] = Biodistribution in baboon plasma at 170 mg, iv after 30 mins; assay type: ADME, organism-based; details: papio hamadryas, read-out: Drug uptake; summary of the method: as §3
[21] = Biodistribution in baboon heart at 170 mg, iv after 60 mins; assay type: ADME, organism-based; details: papio hamadryas, read-out: Drug uptake; summary of the method: as §1
[22] = Biodistribution in baboon lung at 170 mg, iv after 60 mins; assay type: ADME, organism-based; details: papio hamadryas, read-out: Drug uptake; summary of the method: as §1
[23] = Biodistribution in baboon kidney cortex at 170 mg, iv after 60 mins; assay type: ADME, organism-based; details: papio hamadryas, read-out: Drug uptake; summary of the method: as §1
[24] = Biodistribution in baboon kidney medulla at 170 mg, iv after 60 mins; assay type: ADME, organism-based; details: papio hamadryas, read-out: Drug uptake; summary of the method: as §1
[25] = Biodistribution in baboon gallbladder at 170 mg, iv after 60 mins; assay type: ADME, organism-based, Gall bladder; details: papio hamadryas, read-out: Drug uptake; summary of the method: as §1
[26] = Biodistribution in baboon plasma at 170 mg, iv after 60 mins; assay type: ADME, organism-based; details: papio hamadryas, read-out: Drug uptake; summary of the method: as §3
[27] = Biodistribution in baboon heart at 170 mg, iv after 90 mins; assay type: ADME, organism-based; details: papio hamadryas, read-out: Drug uptake; summary of the method: as §1
[28] = Biodistribution in baboon lung at 170 mg, iv after 90 mins; assay type: ADME, organism-based; details: papio hamadryas, read-out: Drug uptake; summary of the method: as §1
[29] = Biodistribution in baboon kidney cortex at 170 mg, iv after 90 mins; assay type: ADME, organism-based; details: papio hamadryas, read-out: Drug uptake; summary of the method: as §1
[30] = Biodistribution in baboon kidney medulla at 170 mg, iv after 90 mins; assay type: ADME, organism-based; details: papio hamadryas, read-out: Drug uptake; summary of the method: as §1
[31] = Biodistribution in baboon gallbladder at 170 mg, iv after 90 mins; assay type: ADME, organism-based, Gall bladder; details: papio hamadryas, read-out: Drug uptake; summary of the method: as §1
[32] = Biodistribution in baboon plasma at 170 mg, iv after 90 mins; assay type: ADME, organism-based; details: papio hamadryas, read-out: Drug uptake; summary of the method: as §3

In the case of CO[C@H]1/C=C/O[C@@]2(C)Oc3c(C)c(O)c4cc(c(/C=N/N5CCN([11CH3])CC5)c(O)c4c3C2=O)NC(=O)/C(C)=C\C=C\C(C)[C@H](O)[C@@H](C)[C@@H](O)[C@@H](C)[C@H](OC(C)=O)[C@@H]1C (some centres not stated), the concentration at 3 h [1] is reported as 1790 ng/g, the concentration at 0.25 h [2] is reported as 259 µg/mL and the concentration at 1.5 h [3] is reported as 300 µg/mL. For the same molecule, the concentration at 1 h [4] was 288 µg/mL, the concentration at 0.5 h [5] was 276 µg/mL and the concentration at 0.5 h [6] was 1.09 µg/mL. The concentration at 1 h [7] was 0.912 µg/mL, the concentration at 1.5 h [8] was 1.21 µg/mL and the concentration at 0.25 h [9] was 7.28 µg/mL. It also gave a concentration at 0.25 h [10] of 5.03 µg/mL, a concentration at 0.25 h [11] of 15.8 µg/mL and a concentration at 0.25 h [12] of 36.4 µg/mL. For the same molecule, the concentration at 0.25 h [13] was 121 µg/mL, the concentration at 0.25 h [14] was 2.81 µg/mL and the concentration at 0.5 h [15] was 5.28 µg/mL. The concentration at 0.5 h [16] was 2.83 µg/mL, the concentration at 0.5 h [17] was 6.34 µg/mL and the concentration at 0.5 h [18] was 11.6 µg/mL. For the same molecule, the concentration at 0.5 h [19] was 586 µg/mL, the concentration at 0.5 h [20] was 1.5 µg/mL and the concentration at 1 h [21] was 1.93 µg/mL. It also gave a concentration at 1 h [22] of 2.53 µg/mL, a concentration at 1 h [23] of 0.43 µg/mL and a concentration at 1 h [24] of 6.73 µg/mL. For the same molecule, the concentration at 1 h [25] was 983 µg/mL, the concentration at 1 h [26] was 1.14 µg/mL and the concentration at 1.5 h [27] was 6.8 µg/mL. It also gave a concentration at 1.5 h [28] of 6.78 µg/mL, a concentration at 1.5 h [29] of 8.19 µg/mL and a concentration at 1.5 h [30] of 9.44 µg/mL. The concentration at 1.5 h [31] was 1010 µg/mL and the concentration at 1.5 h [32] was 1.16 µg/mL.
